Series [1] addresses T1, Muscarinic acetylcholine receptor M1 (Rattus norvegicus, UniProt P08482).
T1 sequence (P08482 whole entry): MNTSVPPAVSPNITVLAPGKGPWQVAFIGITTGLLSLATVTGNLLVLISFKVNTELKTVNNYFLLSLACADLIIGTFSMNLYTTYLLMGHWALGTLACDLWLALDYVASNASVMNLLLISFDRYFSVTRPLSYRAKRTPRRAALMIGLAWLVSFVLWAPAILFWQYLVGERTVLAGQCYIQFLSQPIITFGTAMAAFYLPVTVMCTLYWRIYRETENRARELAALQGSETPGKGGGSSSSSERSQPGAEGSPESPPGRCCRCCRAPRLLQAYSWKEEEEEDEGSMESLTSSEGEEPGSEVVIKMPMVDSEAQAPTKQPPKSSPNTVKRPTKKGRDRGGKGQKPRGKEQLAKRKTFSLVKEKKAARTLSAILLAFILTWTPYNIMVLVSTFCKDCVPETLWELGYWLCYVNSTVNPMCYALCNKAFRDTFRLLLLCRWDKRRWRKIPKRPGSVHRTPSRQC
Nature of the series: Displacement of [3H]-NMS from Sprague-Dawley rat muscarinic M1 receptor in cortex membrane. Format: cell membranes.

Series [2] deals with T2, Muscarinic acetylcholine receptor M2 (Rattus norvegicus, UniProt P10980).
T2 sequence (P10980 whole entry): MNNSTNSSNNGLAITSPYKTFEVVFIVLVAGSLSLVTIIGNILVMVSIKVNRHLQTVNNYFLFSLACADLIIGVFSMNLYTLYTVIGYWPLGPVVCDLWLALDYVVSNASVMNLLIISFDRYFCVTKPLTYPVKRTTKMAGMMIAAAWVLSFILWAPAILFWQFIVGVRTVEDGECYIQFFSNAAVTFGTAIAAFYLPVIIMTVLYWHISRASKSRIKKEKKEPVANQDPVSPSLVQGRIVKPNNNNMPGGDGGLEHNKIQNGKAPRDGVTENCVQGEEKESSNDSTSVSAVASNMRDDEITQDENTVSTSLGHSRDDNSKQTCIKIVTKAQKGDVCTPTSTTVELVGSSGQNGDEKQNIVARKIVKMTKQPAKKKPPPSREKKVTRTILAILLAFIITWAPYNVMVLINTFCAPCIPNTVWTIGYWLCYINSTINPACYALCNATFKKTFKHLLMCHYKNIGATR
Nature of the series: Displacement of [3H]-NMS from Sprague-Dawley rat muscarinic M2 receptor in heart.

For series [3], the target named is Muscarinic acetylcholine receptor M3 (Rattus norvegicus, UniProt P08483). Nature of the series: Displacement of [3H]-NMS from Sprague-Dawley rat muscarinic M3 receptor in submandibular gland.
Chain of Muscarinic acetylcholine receptor M3 (P08483 whole entry): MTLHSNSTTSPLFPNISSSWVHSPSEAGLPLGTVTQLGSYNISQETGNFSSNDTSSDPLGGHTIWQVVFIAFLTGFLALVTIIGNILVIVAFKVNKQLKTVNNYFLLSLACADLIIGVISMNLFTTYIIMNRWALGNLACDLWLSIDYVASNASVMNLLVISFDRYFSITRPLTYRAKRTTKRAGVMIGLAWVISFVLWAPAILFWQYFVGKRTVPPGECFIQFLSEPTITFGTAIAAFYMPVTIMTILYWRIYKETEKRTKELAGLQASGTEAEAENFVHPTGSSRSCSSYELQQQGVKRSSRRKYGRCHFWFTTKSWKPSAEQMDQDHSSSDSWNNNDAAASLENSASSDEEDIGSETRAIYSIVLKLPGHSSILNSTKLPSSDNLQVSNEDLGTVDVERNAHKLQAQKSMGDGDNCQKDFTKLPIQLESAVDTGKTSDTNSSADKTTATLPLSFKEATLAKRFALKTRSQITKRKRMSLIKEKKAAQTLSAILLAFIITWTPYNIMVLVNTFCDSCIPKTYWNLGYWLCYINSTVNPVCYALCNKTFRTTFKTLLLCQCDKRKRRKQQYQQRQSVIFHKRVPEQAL
Series [4] has as its system Rattus norvegicus. Nature of the series: Bronchodilatory effect in Sprague-Dawley rat assessed as inhibition of CCh-induced bronchoconstriction at 0.5 ug/kg, it after 0.25 hrs. Format: functional. A digest of the protocol: (§1)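 Male Sprague-Dawley rats (250–400 g) anaesthetised with pentobarbital sodium (50 mg/kg i.p.), tracheally cannulated, given pancuronium bromide 0.2 mg/kg i.v. Compound given intratracheally at 0.5 μg/kg; CCh 30 μg/kg challenge at 0.25, 0.5, 2 or 24 h post-dose; airway pressure by pressure transducer. Inhibition expressed as mean percentage of control value, n = 3.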

In series [5] the test system is Rattus norvegicus. Nature of the series: Bronchodilatory effect in Sprague-Dawley rat assessed as inhibition of CCh-induced bronchoconstriction at 0.5 ug/kg, it after 0.5 hrs. It is filed as functional. The method, boiled down: as §1
Series [6] relates to Rattus norvegicus. Nature of the series: Bronchodilatory effect in Sprague-Dawley rat assessed as inhibition of CCh-induced bronchoconstriction at 0.5 ug/kg, it after 2 hrs. Format: functional. A digest of the protocol: as §1
Series [7] concerns Rattus norvegicus. Nature of the series: Bronchodilatory effect in Sprague-Dawley rat assessed as inhibition of CCh-induced bronchoconstriction at 0.5 ug/kg, it after 24 hrs. Format: functional. A digest of the protocol:
as §1

Series [8] deals with Rattus norvegicus. Nature of the series: Bronchodilatory effect in it dosed Sprague-Dawley rat assessed as inhibition of CCh-induced bronchoconstriction after 24 hrs. The note with it: read-out: ID50 (the source's name). Format: functional. The method, boiled down: (§2)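 Anaesthetised, cannulated male Sprague-Dawley rats dosed once intratracheally; 24 h later CCh (30 μg/kg) given, with bronchoconstriction (airway pressure via transducer) and salivation (net weight gain of cotton balls in oral cavity) recorded together in the same animal.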

The species named for series [9] is Rattus norvegicus. Nature of the series: Ratio of ID50 for effect on CCh-induced salivation in Sprague-Dawley rat to ID50 for inhibition of CCh-induced bronchoconstriction Sprague-Dawley rat.
The species named for series [10] is Rattus norvegicus. Nature of the series: Effect on CCh-induced salivation in Sprague-Dawley rat after 24 hrs. It is filed as ADME, organism-based. The following applies: in vivo. The method, boiled down: as §2
For series [11], the target named is Muscarinic acetylcholine receptor M3 (Rattus norvegicus) (UniProt P08483). Nature of the series: Displacement of [3H]-NMS from Sprague-Dawley rat muscarinic M3 receptor in submandibular gland measured after single/double washout.
Chain of Muscarinic acetylcholine receptor M3 (Rattus norvegicus) (P08483 whole entry, looked up): as the sequence (P08483 whole entry) above
Another series relates to Lung. Nature of the series: Drug uptake in it dosed Sprague-Dawley rat lung after 24 hrs. The note with it: in vivo, inhaled_or_intranasal. It is filed as ADME, organism-based.
Series [12] in a line: Drug uptake in it dosed Sprague-Dawley rat submandibular gland after 24 hrs. It is filed as ADME, organism-based. The note with it: in vivo.
In series [13] the test system is Rattus norvegicus. Nature of the series: Bronchodilatory effect in it dosed Sprague-Dawley rat assessed as inhibition of CCh-induced bronchoconstriction at 15 mins to 1 hr. Format: functional, organism-based.

Active and inactive are the calls of the source. No cut-off for these calls is given here.

With `C[N+]12CCC(OC(=O)Nc3ncsc3-c3cccc(C(F)(F)F)c3)(CC1)CC2`, the Ki in [1] came out at 2.3 nM; in [2], 14 nM; in [3] it was 1.8 nM.
As for `C[N+]1(C)[C@@H]2C[C@@H](OC(=O)C(O)(c3cccs3)c3cccs3)C[C@H]1[C@@H]1O[C@@H]12.O.[Br-]` [TIOTROPIUM BROMIDE], the Ki in [1] was determined as 0.16 nM; in series [2] it was 0.15 nM; in series [3] it was 0.3 nM. In addition, the inhibition in vivo at 0.0005 mg/kg with Rattus norvegicus [4] worked out at 44%; with Rattus norvegicus [5], 59%; with Rattus norvegicus [6], 83%; in the series on Rattus norvegicus [7] it was 78%. In addition, the ED50 in the series with Rattus norvegicus [8] was determined as 0.12 µg/kg. Further, the Ratio in the series filed under Rattus norvegicus [9] stood at 16. This compound also had an ID50 in the series filed under Rattus norvegicus [10] of 1.9 µg/kg. In addition, in [11], the inhibition result was “Active”. Further, the Drug uptake entry (with Lung; in [12]) was “Active” throughout.
On to `O=C(Nc1ccsc1-c1ccccc1)OC12CCN(CC1)CC2`, for which the Ki in [1] worked out at 0.095 nM; in [2] it was 0.46 nM; in [3], 0.056 nM.
On to `O=C(O[C@H]1C[N+]2(CCCOc3ccccc3)CCC1CC2)C(O)(c1cccs1)c1cccs1.[Br-]` [ACLIDINIUM BROMIDE], for which the ED50 in the series with Rattus norvegicus [8] is 0.4 µg/kg. Further, the Ratio in the series filed under Rattus norvegicus [9] is 24. Besides, the ID50 in the series listed under Rattus norvegicus [10] was 9.4 µg/kg.
`O=C(Nc1ncsc1-c1ccccc1)OC12CCN(CC1)CC2`: the values for the Ki in series [1] and in series [2] were 0.39 nM and 0.8 nM, respectively.
Consider `C[N+]12CCC(CC1)[C@@H](OC(=O)Nc1ncsc1-c1cccc(Cl)c1)C2`, for which the Ki in [1] amounted to 0.31 nM; in [2], 1.2 nM; in series [3], 0.25 nM. For the same compound, the inhibition in vivo at 0.0005 mg/kg in the series on Rattus norvegicus [4] is 64%; with Rattus norvegicus [5], 64%; with Rattus norvegicus [6] it was 50%.
As for `C[N+]12CCC(OC(=O)Nc3ncsc3-c3cc(Cl)cc(Cl)c3)(CC1)CC2`, the Ki came to 0.12 nM in [1], 0.64 nM in series [2] and 0.12 nM in [3].
As for `C[N+]12CCC(OC(=O)Nc3ncsc3-c3cccc(Cl)c3)(CC1)CC2` [listing 1 of 2 here], the Ki in series [1] was 0.041 nM; in [2], 0.053 nM; in series [3], 0.049 nM. Moreover, the inhibition in vivo at 0.0005 mg/kg is 67% with Rattus norvegicus [4], 67% in the series on Rattus norvegicus [5], 84% in the series on Rattus norvegicus [6] and 82% in the series on Rattus norvegicus [7].
For the compound `C[N+]12CCC(CC1)[C@@H](OC(=O)Nc1ncsc1-c1ccccc1)C2`, the Ki in series [1] is 0.37 nM; in [2] it was 1.2 nM; in [3] it was 0.37 nM. In addition, the inhibition in vivo at 0.0005 mg/kg was determined as 74% in the series with Rattus norvegicus [4], 62% with Rattus norvegicus [5], 54% in the series with Rattus norvegicus [6] and 14% with Rattus norvegicus [7].
With `CC(C)[N+]1(C)C2CCC1CC(OC(=O)C(CO)c1ccccc1)C2` (stereo not drawn), the inhibition in vivo at 0.0005 mg/kg came to 70% in the series with Rattus norvegicus [4], 85% with Rattus norvegicus [5], 83% with Rattus norvegicus [6] and 15% in the series on Rattus norvegicus [7]. Moreover, the inhibition result in series [11] is “inactive”.
Consider `C[N+]12CCC(OC(=O)Nc3ncsc3-c3ccccc3)(CC1)CC2`, for which the Ki in [1] turned out to be 0.055 nM; in series [2], 0.12 nM; in [3], 0.064 nM. In addition, the inhibition in vivo at 0.0005 mg/kg with Rattus norvegicus [7] worked out at 61%.
With `C[N+]12CCC(OC(=O)Nc3ncsc3-c3ccc(F)cc3)(CC1)CC2`, the Ki in series [1] came out at 0.073 nM; in series [2], 0.21 nM; in series [3], 0.1 nM.
`C[N+]12CCC(OC(=O)Nc3ncsc3-c3cccc(Cl)c3)(CC1)CC2.[Br-]`: in the series on Rattus norvegicus [8], the ED50 turned out to be 0.08 µg/kg. Moreover, the Ratio in the series filed under Rattus norvegicus [9] worked out at 53. Further, the ID50 in the series filed under Rattus norvegicus [10] was found to be 4.2 µg/kg. The Drug uptake entry (in the series with Lung; in series [12]) was “Active” each time.
For the compound `O=C(Nc1ccsc1-c1ccccc1)O[C@@H]1CN2CCC1CC2`, the figures for the Ki in series [1], in series [2] and in [3] were 4.6 nM, 13 nM and 4 nM, respectively.
Regarding `C[N+]12CCC(OC(=O)Nc3ncsc3-c3cccc(Cl)c3)(CC1)CC2` [listing 2 of 2 here], in series [11], the inhibition entry was “inactive”. Moreover, the inhibition entry with Rattus norvegicus [13] is “Active”.
As for `O=C(Nc1cscc1-c1ccccc1)OC12CCN(CC1)CC2`, the Ki in [1] was 0.51 nM; in series [2] it was 3.6 nM; in series [3], 0.21 nM.
The matching figures for `O=C(Nc1ccsc1-c1ccccc1)O[C@H]1CN2CCC1CC2`: 0.19 nM, 0.82 nM and 0.19 nM.
For the compound `C[N+]12CCC(OC(=O)Nc3ccsc3-c3ccccc3)(CC1)CC2`, the results for the inhibition constant Ki in [1], in [2] and in series [3] were 0.02 nM, 0.027 nM and 0.02 nM, respectively. The results for the inhibition in vivo at 0.0005 mg/kg with Rattus norvegicus [4], with Rattus norvegicus [5] and in the series with Rattus norvegicus [6] were 42%, 78% and 86%, respectively.
With `C[N+]1(C)CCC(OC(=O)C(O)(c2ccccc2)C2CCCC2)C1.[Br-]` (stereo not drawn) [GLYCOPYRRONIUM BROMIDE], the ED50 in the series with Rattus norvegicus [8] came out at 3.4 µg/kg. Besides, in the series on Rattus norvegicus [13], the inhibition result is “Active”.
For the compound `O=C(Nc1ccccc1-c1ccccc1)OC12CCN(CC1)CC2`, the results for the Ki in series [1], in series [2] and in [3] were 0.32 nM, 3.8 nM and 0.14 nM, respectively.
Taken in the same sequence, the figures for `O=C(Nc1sccc1-c1ccccc1)OC12CCN(CC1)CC2` were 0.33 nM, 1.4 nM and 0.12 nM.
The matching figures for `O=C(Nc1ncoc1-c1ccccc1)O[C@H]1CN2CCC1CC2`: 8.7 nM, 59 nM and 9.7 nM.
On to `O=C(Nc1scnc1-c1ccccc1)O[C@H]1CN2CCC1CC2`, for which the results for the Ki in series [1], in [2] and in [3] were 8.7 nM, 39 nM and 12 nM, respectively.
Taken in the same sequence, the figures for `O=C(Nc1ncsc1-c1ccccc1)O[C@H]1CN2CCC1CC2` were 0.75 nM, 1.9 nM and 0.93 nM.
